Compound activity from PubChem BioAssay.
TPT1 inh – inhibitors of Candida albicans tRNA 2'-phosphotransferase TPT1; recombinant caTPT1, FP RNA substrate dephosphorylation; inhibition, % at 5 µM; actives 0.81% (n = 300,000); AID 1962;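 active = inhibition above the mean of all tested compounds plus 3 SD, set per screening campaign, cut at about 24% in these data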;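 note: plate controls were DMSO alone for no effect and ferristatin control at 100 nM for full effect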
CSN deneddyl inh – inhibitors of human CSN-mediated cullin deneddylation | Purified CSN, SCF-Nedd8-OG deneddylation, fluorescence polarization | inhibition, % at 12.5 µM | actives 0.38% (n = 360,000) | AID 651999;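 active = pattern-corrected inhibition above about 35%, with an unprinted fluorescence ratio check between 0.5 and 1.5, limit read from the data, passing the limit was not always enough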;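 note: 0% = enzyme with substrate and 100% = substrate without enzyme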
Target sequence (Q92905 whole entry, looked up, one chain of several): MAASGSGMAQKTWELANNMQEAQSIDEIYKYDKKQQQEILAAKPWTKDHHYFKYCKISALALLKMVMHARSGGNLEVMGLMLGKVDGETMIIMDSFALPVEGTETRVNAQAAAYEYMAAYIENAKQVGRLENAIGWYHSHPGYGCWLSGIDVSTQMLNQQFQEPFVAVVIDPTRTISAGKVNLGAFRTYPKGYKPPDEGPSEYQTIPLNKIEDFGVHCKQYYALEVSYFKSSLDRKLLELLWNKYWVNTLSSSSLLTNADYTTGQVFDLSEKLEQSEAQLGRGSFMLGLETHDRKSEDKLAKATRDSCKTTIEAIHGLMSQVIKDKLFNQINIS
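Test system: Human Csn5 produced in HEK293T cells | Compound: 12.5 µM single point | Times: 90 min, room temperature | Signal: Fluorescence polarization readout | Read-out basis: % inhibition of substrate cleavage by Csn5 | Controls: no-enzyme wells high, enzyme-with-substrate wells low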
NR1D1 modulator – Rev-erb alpha (human) modulation; activity, % at 10 µM; P20393; actives 0.79% (n = 370,000); AID 1259318; Rev-erbα–FITC-DNA binding, fluorescence polarization, 90 min;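 active = activity above about 14%, limit read from the data; passing the limit was not always enough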;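 note: 0% = DMSO wells with 35 nM protein and 100% = DMSO wells with 750 nM protein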
HNF4A DNA FP – change in binding of human HNF4 alpha to DNA; activity change, % at 10 µM; actives 0.3% (n = 360,000); HNF4a-FITC DNA binding, fluorescence polarization, 1 h; P41235; AID 1224865; in the data active = activity change above about 30%, passing the limit was not always enough
NR1D1 mod conf – confirmation of modulators of human Rev-erb alpha DNA binding | activation, % at 25 µM | shares compounds with NR1D1 modulator | Rev-erb alpha FITC-DNA binding, fluorescence polarization, 90 min | actives 61% (n = 3,000);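 active = activation at or above a set limit, or at least 3 SD above the negative control mean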;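 note: 0% = 35 nM protein with DMSO and 100% = 750 nM protein high control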
RORg DNA counter – affects RORgamma DNA binding in a Rev-erb alpha counter-screen; purified RORgamma protein-FITC-DNA binding, fluorescence polarization; actives 8% (n = 910); shares compounds with NR1D1 modulator; IC50, µM;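 active = Compounds whose fitted half-maximal concentration for disrupting protein-DNA binding is below 10 micromolar; the record names Rev-erb in its text, so the target is in doubt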
Active calls of the source: *. Most compounds without a hit are left out; they make up all but 1.7% or so of the library.

`Cc1ccc(Cc2c(-c3ccc(C#N)cc3)nc3ccc(C)cn23)cc1` gave NR1D1 modulator -4.6.
For CC(C)Cn1c(N)c(C(=O)COC(=O)c2cc(C(F)(F)F)nc3c(C(F)(F)F)cccc23)c(=O)n(C)c1=O the results were TPT1 inh 1.2, NR1D1 modulator 46.2* and NR1D1 mod conf 20.7*.
Screening COc1ccc(N/C=C2\C(=O)c3c(sc(C)c3C)N(C)S2(=O)=O)cc1 returned TPT1 inh -2.9, CSN deneddyl inh 4.6, NR1D1 modulator 77.9*, HNF4A DNA FP 1.2 and NR1D1 mod conf 4.8.
Cc1ccc(Oc2nccc(-c3ccc(Cl)cc3)n2)cc1 was read as TPT1 inh -3.2, CSN deneddyl inh -9.3, NR1D1 modulator 47.1*, HNF4A DNA FP -10.2, NR1D1 mod conf 45.6* and RORg DNA counter >40.
For COc1ccc(/C=C2\CC3(OC(=O)c4cccc(F)c4)CCCN2C3)cc1 (centres undefined) the results were NR1D1 modulator 6.5.
Cc1sc(NC(=O)c2ccccc2)c(C(=O)NC(C)C)c1C was read as TPT1 inh -1.7, CSN deneddyl inh 9.7, NR1D1 modulator 23.8*, HNF4A DNA FP -3.3 and NR1D1 mod conf 3.5.
Cc1ccc2c(c1C)NC(=O)CC(c1ccccc1O)=N2 was read as TPT1 inh 1.2, CSN deneddyl inh -0.4, NR1D1 modulator 204.2*, HNF4A DNA FP 3.3, NR1D1 mod conf 140.2* and RORg DNA counter >40.
`C[C@@H]1ON(C)[C@H]2C[C@H]3c4[nH]c5cccc(-c6ccc7c(c6)OCO7)c5c4CCN3C(=O)[C@@H]12` gave NR1D1 modulator 3.1.
`CN=C(NC)NCc1ccccc1` gave NR1D1 modulator 6.5.
For COc1cc(/C=C2\COC/C(=C\c3ccc(O)c(OC)c3)C2=O)ccc1O the results were TPT1 inh 6.5, CSN deneddyl inh 9.3, NR1D1 modulator -2.5 and HNF4A DNA FP 0.0.
Screening C#CCNC(=O)C[C@H]1C[C@@]2(C(=O)OC)C(=C[C@H](C(C)C)O[C@@H]2C2CC2)N(Cc2ccccc2)C1=O returned NR1D1 modulator -2.6.
`CS(=O)(=O)NCCNc1cc(Cl)ccc1[N+](=O)[O-]` gave TPT1 inh -2.0, CSN deneddyl inh 9.0, NR1D1 modulator 16.8*, HNF4A DNA FP -0.7 and NR1D1 mod conf 5.6.
O=C(/C=C/c1cccc2ccccc12)NCCC1=CCCCC1 was read as TPT1 inh -2.7, CSN deneddyl inh 2.5, NR1D1 modulator 29.0*, HNF4A DNA FP 0.8, NR1D1 mod conf 38.2* and RORg DNA counter >40.
`CN1C(=O)c2cccc3c(Cl)ccc(c23)C1=O` gave TPT1 inh -5.1, CSN deneddyl inh -0.3, NR1D1 modulator 4.5 and HNF4A DNA FP -5.6.
Screening O=C(N/N=C/c1cccnc1)c1ccc(NC(=O)c2ccc(Cl)cc2)cc1 returned TPT1 inh -1.7, CSN deneddyl inh 6.2, NR1D1 modulator -2.5 and HNF4A DNA FP 16.9.
For Cc1ccc(C(=O)O)cc1N1C(=O)c2cccc3c([N+](=O)[O-])ccc(c23)C1=O the results were TPT1 inh -12.4, CSN deneddyl inh 12.9, NR1D1 modulator 2.5 and HNF4A DNA FP -33.0.
Cc1cccc(CCNS(=O)(=O)c2ccc3c(c2)NC(=O)C(C)S3)c1 (centres undefined) was read as TPT1 inh -0.3, CSN deneddyl inh 2.2, NR1D1 modulator 1.2 and HNF4A DNA FP 1.1.
O=S(=O)(c1ccccc1)N1CCN(Cc2ccccc2)c2ccccc21 was read as CSN deneddyl inh 2.5, NR1D1 modulator 25.0*, HNF4A DNA FP 0.6 and NR1D1 mod conf 16.7*.
Screening N#Cc1ccc(CSc2nnc(NC(=O)CCc3nc4ccccc4c(=O)[nH]3)s2)cc1 returned TPT1 inh -2.6, CSN deneddyl inh 6.7, NR1D1 modulator -2.1 and HNF4A DNA FP 6.8.
For COC(=O)[C@]12C[C@H](CC(=O)NCc3ccccc3)C(=O)N(Cc3ccccc3)C1=C[C@H](C1CCCC1)O[C@@H]2C the results were NR1D1 modulator -2.3.
For COc1ccc(NC(=O)Cn2nnc(C(=O)NCc3ccc4c(c3)OCO4)c2N)cc1 the results were TPT1 inh 5.5, CSN deneddyl inh 2.9, NR1D1 modulator 2.4 and HNF4A DNA FP 0.7.
CCOc1ccc(-n2c([S-])c(C(=O)Nc3ccc(S(=O)(=O)N4CCOCC4)cc3)[n+]3cc(C(N)=O)ccc23)cc1 was read as TPT1 inh 0.7, CSN deneddyl inh 5.3, NR1D1 modulator 90.6*, HNF4A DNA FP 3.4, NR1D1 mod conf 42.5* and RORg DNA counter >40.
`CC(=O)Nc1ccc(NC(=S)NC(=O)c2cc3ccccc3o2)cc1` gave TPT1 inh -3.1, CSN deneddyl inh -6.5, NR1D1 modulator -2.6 and HNF4A DNA FP -0.9.
O=C(CCSc1nnc2ccc3ccccc3n12)Nc1ccc(F)cc1 was read as TPT1 inh -3.5, CSN deneddyl inh 5.3, NR1D1 modulator 43.7*, HNF4A DNA FP -4.3 and NR1D1 mod conf 21.7*.
For CCCCNC(=O)N1CCC(c2nc3ccc(Cl)cc3[nH]2)CC1 the results were NR1D1 modulator -3.0.
Screening CC1=Nc2ccccc2/C1=C/c1c(N)n2c(S(=O)(=O)C(C)C)nsc2nc1=O returned TPT1 inh 1.5, CSN deneddyl inh 6.4, NR1D1 modulator -2.2 and HNF4A DNA FP 3.3.
`COC(=O)c1cccc(Cn2ccc3ccc(-c4ccc5ccn(C(=O)c6cccc(OC)c6)c5c4)cc32)c1` gave NR1D1 modulator 38.6*, NR1D1 mod conf 53.9* and RORg DNA counter inactive.
Screening CCOC(=O)CSc1nc2cc3c(cc2cc1C#N)OCO3 returned TPT1 inh -10.9, CSN deneddyl inh -0.9, NR1D1 modulator 66.2*, HNF4A DNA FP 3.0, NR1D1 mod conf 36.5* and RORg DNA counter >40.
`Cc1ccc2nc(N3CCN(C)CC3)c(C#N)cc2c1` gave TPT1 inh -0.5, CSN deneddyl inh -2.2, NR1D1 modulator -2.5 and HNF4A DNA FP -2.5.
CCN(C(=O)CCc1cn(CC)c2ccccc12)c1ccc(Oc2cccnc2)cc1 was read as NR1D1 modulator 0.8.
For O=C(NCc1ccccc1)C(c1cc2ccccc2o1)n1c(=O)c(-c2ccccc2)nc2ccccc21 (centres undefined) the results were CSN deneddyl inh -3.5, NR1D1 modulator 46.9*, HNF4A DNA FP 6.5, NR1D1 mod conf 28.0* and RORg DNA counter >40.
For Fc1ccc(-n2c(-c3cccs3)nc3nc4ccccc4nc32)cc1 the results were TPT1 inh 1.4, CSN deneddyl inh -2.3, NR1D1 modulator 75.4*, HNF4A DNA FP 1.0, NR1D1 mod conf 59.4* and RORg DNA counter >40.
`N#C/C(C(=O)Oc1ccccc1)=C1/Nc2ccccc2-c2ccccc21` gave CSN deneddyl inh -3.6, NR1D1 modulator 44.3*, HNF4A DNA FP 2.9 and NR1D1 mod conf 31.0*.
